8 molecules from ChEMBL document CHEMBL1123807, “Aldosterone antagonists. 2. New 7 alpha-(acetylthio)-15,16-methylene spirolactones” (1987) can be followed below.

Where only a bound is given, the exact number is not on record here.

The target in assay [1] is T1, Progesterone receptor (Oryctolagus cuniculus) (UniProt P06186).
T1 sequence (whole entry): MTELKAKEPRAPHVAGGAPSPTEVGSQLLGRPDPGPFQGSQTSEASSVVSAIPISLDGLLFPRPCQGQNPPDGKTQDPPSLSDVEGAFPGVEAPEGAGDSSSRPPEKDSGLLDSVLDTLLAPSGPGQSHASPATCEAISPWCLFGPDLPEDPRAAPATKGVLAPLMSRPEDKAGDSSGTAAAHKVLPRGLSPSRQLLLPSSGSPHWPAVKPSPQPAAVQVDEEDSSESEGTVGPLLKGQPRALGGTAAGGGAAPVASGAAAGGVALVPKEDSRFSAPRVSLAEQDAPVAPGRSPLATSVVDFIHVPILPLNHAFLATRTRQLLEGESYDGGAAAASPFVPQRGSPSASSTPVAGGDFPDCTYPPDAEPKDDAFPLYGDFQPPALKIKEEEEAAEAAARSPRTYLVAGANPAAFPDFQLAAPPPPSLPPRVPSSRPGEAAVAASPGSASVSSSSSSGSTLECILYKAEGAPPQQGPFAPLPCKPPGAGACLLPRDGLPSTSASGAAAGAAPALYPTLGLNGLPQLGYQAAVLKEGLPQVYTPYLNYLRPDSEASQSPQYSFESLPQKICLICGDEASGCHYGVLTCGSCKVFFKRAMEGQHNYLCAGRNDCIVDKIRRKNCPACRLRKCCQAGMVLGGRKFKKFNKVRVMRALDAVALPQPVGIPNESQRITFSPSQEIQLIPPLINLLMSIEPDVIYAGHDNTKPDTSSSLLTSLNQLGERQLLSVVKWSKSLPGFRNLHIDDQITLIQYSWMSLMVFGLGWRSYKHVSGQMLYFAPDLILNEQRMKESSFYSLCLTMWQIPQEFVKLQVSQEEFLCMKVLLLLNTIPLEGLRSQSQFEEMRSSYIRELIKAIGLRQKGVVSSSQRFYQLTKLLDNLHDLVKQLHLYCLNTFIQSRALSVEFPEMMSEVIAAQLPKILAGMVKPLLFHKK
Briefly: Relative binding to progesterone receptor compared to progesterone. In outline:
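Competitive binding to progesterone receptor from rabbit uterus using tritiated progesterone as ligand. Competition factor is the multiple of the concentration needed to give displacement equivalent to the standard; a high factor means weak binding.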

Assay [2] deals with T1, Progesterone receptor (Oryctolagus cuniculus). Kind of assay: Progestational activity by Clauberg test in rabbits as McPhail index after 3 mg subcutaneous dose. It is filed as functional. The essentials: (§1)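 Castrated infantile female New Zealand rabbits (800–1000 g) were primed with estradiol 0.5 μg sc daily for 6 days. They then received compound over 5 days (total 3–100 mg sc or 30–300 mg po).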

In assay [3] the target is T2, Mineralocorticoid receptor (Rattus norvegicus) (UniProt P22199).
T2 sequence (whole entry): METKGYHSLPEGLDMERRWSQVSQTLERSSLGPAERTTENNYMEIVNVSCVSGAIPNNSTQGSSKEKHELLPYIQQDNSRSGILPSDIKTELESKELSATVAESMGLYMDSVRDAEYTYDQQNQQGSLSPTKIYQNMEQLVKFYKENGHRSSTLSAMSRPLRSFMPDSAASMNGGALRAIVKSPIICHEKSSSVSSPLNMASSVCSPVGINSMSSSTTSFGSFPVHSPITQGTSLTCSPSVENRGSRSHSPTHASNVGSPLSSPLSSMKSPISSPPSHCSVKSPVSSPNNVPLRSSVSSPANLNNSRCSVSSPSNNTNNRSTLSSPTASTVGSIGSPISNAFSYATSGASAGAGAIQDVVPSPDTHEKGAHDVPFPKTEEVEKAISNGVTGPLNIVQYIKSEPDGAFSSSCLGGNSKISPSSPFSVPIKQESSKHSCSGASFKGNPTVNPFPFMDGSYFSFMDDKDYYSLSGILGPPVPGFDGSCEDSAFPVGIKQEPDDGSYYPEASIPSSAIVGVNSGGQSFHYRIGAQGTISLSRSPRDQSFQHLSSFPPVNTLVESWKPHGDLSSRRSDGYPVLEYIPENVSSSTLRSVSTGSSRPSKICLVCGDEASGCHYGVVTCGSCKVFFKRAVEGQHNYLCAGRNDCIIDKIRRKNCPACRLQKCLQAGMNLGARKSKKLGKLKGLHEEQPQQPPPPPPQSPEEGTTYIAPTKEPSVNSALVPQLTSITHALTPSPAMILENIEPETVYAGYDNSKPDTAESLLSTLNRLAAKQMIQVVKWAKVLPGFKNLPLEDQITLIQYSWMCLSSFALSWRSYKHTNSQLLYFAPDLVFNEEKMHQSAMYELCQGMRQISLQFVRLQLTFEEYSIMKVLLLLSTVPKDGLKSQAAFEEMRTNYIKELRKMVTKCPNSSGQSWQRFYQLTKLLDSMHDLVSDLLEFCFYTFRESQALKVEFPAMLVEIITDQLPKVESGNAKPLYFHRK
Kind of assay: Antialdosterone activity in rats administered orally compared to Spironolactone(100).

Assay [4] deals with T1, Progesterone receptor (Oryctolagus cuniculus). Kind of assay: Progestational activity by Clauberg test in rabbits as McPhail index after 100 mg subcutaneous dose. The format is functional. The essentials: as §1
Assay [5] shares this target. Kind of assay: Progestational activity by Clauberg test in rabbits as McPhail index after 10 mg subcutaneous dose. It is filed as functional. The essentials:
as §1

For assay [6] the target is unchanged. Kind of assay: Progestational activity by Clauberg test in rabbits as McPhail index after 30 mg subcutaneous dose. It is filed as functional. The essentials: as §1
For assay [7], the species on record is Rattus norvegicus. Briefly: Ovulation inhibitory activity in rats after 40 mg peroral dose.
The species named for assay [8] is Rattus norvegicus. Kind of assay: Ovulation inhibitory activity in rats after 100 mg peroral dose.
The target of assay [9] is T3, Androgen receptor (Rattus norvegicus) (UniProt P15207).
T3 sequence (whole entry): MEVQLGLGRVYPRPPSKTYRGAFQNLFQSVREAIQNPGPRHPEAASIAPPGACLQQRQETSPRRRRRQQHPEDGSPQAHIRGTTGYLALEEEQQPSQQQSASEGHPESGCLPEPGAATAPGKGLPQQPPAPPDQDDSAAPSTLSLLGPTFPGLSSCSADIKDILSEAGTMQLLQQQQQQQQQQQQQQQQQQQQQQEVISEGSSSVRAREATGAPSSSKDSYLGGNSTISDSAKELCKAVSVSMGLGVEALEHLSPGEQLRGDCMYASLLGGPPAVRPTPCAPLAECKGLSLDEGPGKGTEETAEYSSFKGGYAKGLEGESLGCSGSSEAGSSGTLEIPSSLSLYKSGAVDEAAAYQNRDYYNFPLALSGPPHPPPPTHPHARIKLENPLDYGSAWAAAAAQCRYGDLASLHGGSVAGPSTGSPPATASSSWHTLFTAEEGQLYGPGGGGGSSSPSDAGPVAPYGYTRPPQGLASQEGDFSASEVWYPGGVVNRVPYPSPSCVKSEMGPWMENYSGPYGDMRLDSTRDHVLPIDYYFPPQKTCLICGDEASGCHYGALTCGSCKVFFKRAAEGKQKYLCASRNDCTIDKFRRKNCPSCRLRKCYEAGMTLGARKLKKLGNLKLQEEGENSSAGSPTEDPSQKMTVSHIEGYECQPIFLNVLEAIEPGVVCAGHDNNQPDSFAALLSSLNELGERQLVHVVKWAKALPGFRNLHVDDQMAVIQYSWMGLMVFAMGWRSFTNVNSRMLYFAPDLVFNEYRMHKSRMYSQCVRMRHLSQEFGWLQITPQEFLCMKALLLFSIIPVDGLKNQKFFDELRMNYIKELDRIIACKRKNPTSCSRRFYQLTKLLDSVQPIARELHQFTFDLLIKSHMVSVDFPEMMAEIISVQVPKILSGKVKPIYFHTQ
Kind of assay: Antiandrogenic activity as prostate weight after subcutaneous administration compared to Spironolactone. It is filed as functional, organism-based. The following applies: Prostate gland. The essentials: (§2)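 Castrated male Wistar SPF rats (~100 g) were dosed once daily for 12 days, sc at 1–16 mg/rat or po at 1–100 mg/rat, each with testosterone propionate 0.1 mg/rat sc; controls got Tp alone. On day 13, fresh seminal vesicle and ventral prostate weights were taken as % of Tp control. Relative potency came from regression/covariance analysis.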

Assay [10] concerns the target T3, Androgen receptor (Rattus norvegicus). Kind of assay: Antiandrogenic activity as seminal vesicle weight after subcutaneous administration compared to Spironolactone. It is filed as functional, organism-based. The essentials: as §2
The target of assay [11] is T1, Progesterone receptor (Oryctolagus cuniculus). Briefly: Progestational activity by Clauberg test in rabbits as McPhail index after 100 mg peroral dose. The format is functional. The essentials:
as §1

Assay [12] shares this target. Briefly: Progestational activity by Clauberg test in rabbits as McPhail index after 300 mg peroral dose. The format is functional. The essentials: as §1
The target is the same in assay [13]. Kind of assay: Progestational activity by Clauberg test in rabbits as McPhail index after 30 mg peroral dose. It is filed as functional. The essentials:
as §1

Assay [14] concerns the target T3, Androgen receptor (Rattus norvegicus). Kind of assay: Antiandrogenic activity after peroral administration as relative potency compared to Spironolactone. It is filed as functional, organism-based. In outline:
as §2

For assay [15], the species on record is Rattus norvegicus. Briefly: Ovulation inhibitory activity in rats after 30 mg peroral dose.

As for `CC(=O)S[C@@H]1CC2=CC(=O)CCC2(C)C2CCC3(C)C(C21)[C@@H]1C[C@@H]1[C@@]31CCC(=O)O1` (stereo partly drawn), the Ratio in [1] was found to be 14. In assay [2], this molecule returned a McPhail index of 1.6. The same molecule showed a Relative potency in [3] of 186.
Regarding `CC(=O)S[C@@H]1CC2=CC(=O)[C@@H]3C[C@@H]3C2(C)C2CCC3(C)C(C21)[C@@H]1C[C@@H]1[C@@]31CCC(=O)O1` (stereo partly drawn), the Ratio in assay [1] was determined as 7.8. Further, the McPhail index in assay [4] was determined as 3.4; in [5], 1; in assay [6], 1.6. Also, in the assay listed under Rattus norvegicus [7], the Inhibition (commonly the share of the control response that was lost under treatment) worked out at 100%. Further, the Relative potency in [3] stood at 228.
On to `CC(=O)S[C@@H]1CC2=CC(=O)CC[C@]2(C)[C@H]2CC[C@@]3(C)[C@@H](CC[C@@]34CCC(=O)O4)[C@H]12` [SPIRONOLACTONE], for which the Inhibition in the assay listed under Rattus norvegicus [7] stood at 16%; in the assay listed under Rattus norvegicus [8] it was 20%.
`CC(=O)S[C@@H]1CC2=CC(=O)[C@@H]3C[C@@H]3C2(C)C2CCC3(C)C(C21)[C@H]1C[C@H]1[C@@]31CCC(=O)O1` (stereo partly drawn): in [1], the Ratio came out at 19. Moreover, the McPhail index in assay [4] worked out at 3.1; in assay [5], 2.4; in assay [6], 3. Besides, the Relative potency in assay [9] is 2.4; in [10] it was 1; in assay [3], 281.
In the case of `CC(=O)S[C@@H]1CC2=CC(=O)C=C[C@]2(C)[C@H]2CC[C@@]3(C)[C@@H]([C@@H]4C[C@@H]4[C@@]34CCC(=O)O4)[C@H]12` (stereo in doubt), in assay [1], the Ratio stood at 33. Also, the McPhail index in assay [11] is 1.6; in [12], 2.8; in [13] it was 1; in assay [4], 2.6; in assay [5], 1.2; in assay [6], 1.7. For the same molecule, the Relative potency is 0.4 in assay [9], 0.2 in assay [10], less than 0.1 in [14] and 333 in assay [3].
As to `CC(=O)S[C@@H]1CC2=CC(=O)C=C[C@]2(C)[C@H]2CC[C@@]3(C)[C@@H]([C@@H]4C[C@@H]4[C@@]34CCC(=O)O4)[C@H]12` (stereo in doubt) [MESPIRENONE], the Inhibition in the assay filed under Rattus norvegicus [15] is on record as 0%; in the assay listed under Rattus norvegicus [8] it was 20%.
`CC(=O)S[C@@H]1CC2=CC(=O)CCC2(C)C2CCC3(C)C(C21)[C@H]1C[C@H]1[C@@]31CCC(=O)O1` (stereo partly drawn): in assay [1], the Ratio turned out to be 18. Moreover, the McPhail index came out at 3.1 in assay [4], 2.6 in [5] and 3.1 in [6]. In [3], this molecule showed a Relative potency of 282.
`CC(=O)S[C@@H]1CC2=CC(=O)C=C[C@]2(C)[C@H]2CC[C@@]3(C)[C@@H]([C@@H]4C[C@@H]4[C@@]34CCC(=O)O4)[C@H]12` (stereo in doubt; 14): in assay [1], the Ratio was 76. In [3], this molecule displayed a Relative potency of 115.
